Source: ChEMBL document CHEMBL1134525, “Novel N-(arylalkyl)indol-3-ylglyoxylylamides targeted as ligands of the benzodiazepine receptor: synthesis, biological evaluation, and molecular modeling analysis of the structure-activity relationships” (J Med Chem, 2001)
“And” between values parts separate entries of the source, which are not always exact repeats. Identical values can stand only once.

What was measured:
[1] = target: T1, GABA-A receptor; anion channel (Bos taurus) (UniProt P10063+P08220+P20237+P08219+P10064+P22300); test: Inhibition of [3H]- flumazenil binding to benzodiazepine receptor in bovine brain membranes at a dose of 10 uM; type: cell membranes
Method in brief: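 Bovine brain membranes were freeze-thawed, washed by suspension and centrifugation in 50 mM tris-citrate pH 7.4, then used for competition binding against [3H]flumazenil. Specific binding inhibition was first measured at a fixed 10 µM. […] Protein was measured by the Lowry method.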

[2] = target: GABA-A receptor; anion channel; test: Inhibition of [3H]- flumazenil binding to benzodiazepine receptor in bovine brain membranes; type: cell membranes
Method in brief: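 Bovine brain membranes were freeze-thawed, washed by suspension and centrifugation in 50 mM tris-citrate pH 7.4, then used for competition binding against [3H]flumazenil. Specific binding inhibition was first measured at a fixed 10 µM. Protein was measured by the Lowry method.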

[3] = Ratio of Ki with out GABA and with GABA
[4] = target: GABA A receptor alpha-5/beta-3/gamma-2 (Rattus norvegicus, UniProt P18508+P19969+P63079); test: Inhibition of [3H]flumazenil binding to rat alpha-5-beta-3-gamma-2 GABA-A receptor subunits expressed in HEK293 cells; type: cell-based
GABA A receptor alpha-5/beta-3/gamma-2, sequence (P18508 whole entry): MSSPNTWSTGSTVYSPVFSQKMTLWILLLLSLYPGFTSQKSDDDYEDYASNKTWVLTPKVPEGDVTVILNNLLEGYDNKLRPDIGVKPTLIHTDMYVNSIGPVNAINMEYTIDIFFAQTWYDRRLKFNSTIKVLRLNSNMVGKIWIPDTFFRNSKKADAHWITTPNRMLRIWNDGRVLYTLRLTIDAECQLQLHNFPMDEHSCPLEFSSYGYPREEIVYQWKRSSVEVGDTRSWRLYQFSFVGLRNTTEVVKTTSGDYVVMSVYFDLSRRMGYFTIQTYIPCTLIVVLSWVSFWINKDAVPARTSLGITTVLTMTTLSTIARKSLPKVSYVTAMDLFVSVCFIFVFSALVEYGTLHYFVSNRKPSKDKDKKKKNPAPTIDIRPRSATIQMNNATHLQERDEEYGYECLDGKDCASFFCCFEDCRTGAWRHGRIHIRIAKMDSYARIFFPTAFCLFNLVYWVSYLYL
GABA A receptor alpha-5/beta-3/gamma-2, sequence (P19969 whole entry): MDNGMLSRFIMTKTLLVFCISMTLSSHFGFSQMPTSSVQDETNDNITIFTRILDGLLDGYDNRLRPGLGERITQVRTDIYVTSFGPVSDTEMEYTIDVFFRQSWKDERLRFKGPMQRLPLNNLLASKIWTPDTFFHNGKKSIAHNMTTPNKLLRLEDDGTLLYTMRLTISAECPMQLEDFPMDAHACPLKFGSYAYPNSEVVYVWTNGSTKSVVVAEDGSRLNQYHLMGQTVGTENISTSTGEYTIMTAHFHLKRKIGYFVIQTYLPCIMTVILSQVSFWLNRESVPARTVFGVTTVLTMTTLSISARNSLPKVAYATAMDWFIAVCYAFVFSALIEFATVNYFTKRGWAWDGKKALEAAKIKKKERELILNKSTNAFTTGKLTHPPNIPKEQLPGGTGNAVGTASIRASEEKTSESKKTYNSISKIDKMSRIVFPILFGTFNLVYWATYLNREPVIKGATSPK
GABA A receptor alpha-5/beta-3/gamma-2, sequence (P63079 whole entry): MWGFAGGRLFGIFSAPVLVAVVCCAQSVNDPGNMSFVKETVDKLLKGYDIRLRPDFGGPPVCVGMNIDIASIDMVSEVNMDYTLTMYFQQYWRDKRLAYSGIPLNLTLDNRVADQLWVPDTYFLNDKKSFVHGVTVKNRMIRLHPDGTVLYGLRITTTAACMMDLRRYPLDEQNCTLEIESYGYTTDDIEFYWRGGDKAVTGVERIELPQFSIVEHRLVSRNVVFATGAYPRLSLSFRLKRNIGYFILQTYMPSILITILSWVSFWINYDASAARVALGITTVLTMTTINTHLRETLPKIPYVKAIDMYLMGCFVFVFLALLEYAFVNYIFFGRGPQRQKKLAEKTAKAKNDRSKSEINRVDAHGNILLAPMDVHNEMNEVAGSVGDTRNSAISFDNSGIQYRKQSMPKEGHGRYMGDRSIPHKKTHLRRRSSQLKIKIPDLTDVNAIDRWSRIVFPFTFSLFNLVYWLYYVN
Method in brief: (§1)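 Membranes came from HEK293 clonal lines expressing rat GABAA subtypes, grown in MEM/EBSS with 10% FCS, 2 mM glutamine and penicillin/streptomycin at 37 °C in 5% CO2. Membranes were homogenized and centrifuged (48 000 × g, 30 min, 4 °C) in 10 mM K-phosphate pH 7.4 and resuspended with 100 mM KCl. […] Nonspecific binding was defined with 10^-5 M diazepam. Results are the mean of three determinations.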

[5] = target: GABA-A receptor; alpha-1/beta-2/gamma-2 (Rattus norvegicus, UniProt P18508+P62813+P63138); test: Inhibition of [3H]flumazenil binding to rat alpha-1-beta-2-gamma-2 GABA-A receptor subunits expressed in HEK293 cells; type: cell-based; method in brief: as §1
GABA-A receptor; alpha-1/beta-2/gamma-2, sequence (P18508 whole entry): as the sequence (P18508 whole entry) above
GABA-A receptor; alpha-1/beta-2/gamma-2, sequence (P62813 whole entry): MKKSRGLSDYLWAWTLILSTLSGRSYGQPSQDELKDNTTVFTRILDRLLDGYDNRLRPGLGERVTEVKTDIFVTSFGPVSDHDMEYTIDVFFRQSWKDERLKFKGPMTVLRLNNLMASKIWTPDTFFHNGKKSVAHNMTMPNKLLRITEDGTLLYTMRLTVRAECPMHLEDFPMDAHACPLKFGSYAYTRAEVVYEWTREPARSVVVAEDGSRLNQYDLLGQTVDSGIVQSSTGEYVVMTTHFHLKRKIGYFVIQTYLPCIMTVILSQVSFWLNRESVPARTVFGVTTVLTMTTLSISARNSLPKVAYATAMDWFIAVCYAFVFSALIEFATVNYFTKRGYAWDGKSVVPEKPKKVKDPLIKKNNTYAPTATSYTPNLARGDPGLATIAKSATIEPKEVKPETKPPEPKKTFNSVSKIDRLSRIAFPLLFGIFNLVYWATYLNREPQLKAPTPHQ
GABA-A receptor; alpha-1/beta-2/gamma-2, sequence (P63138 whole entry): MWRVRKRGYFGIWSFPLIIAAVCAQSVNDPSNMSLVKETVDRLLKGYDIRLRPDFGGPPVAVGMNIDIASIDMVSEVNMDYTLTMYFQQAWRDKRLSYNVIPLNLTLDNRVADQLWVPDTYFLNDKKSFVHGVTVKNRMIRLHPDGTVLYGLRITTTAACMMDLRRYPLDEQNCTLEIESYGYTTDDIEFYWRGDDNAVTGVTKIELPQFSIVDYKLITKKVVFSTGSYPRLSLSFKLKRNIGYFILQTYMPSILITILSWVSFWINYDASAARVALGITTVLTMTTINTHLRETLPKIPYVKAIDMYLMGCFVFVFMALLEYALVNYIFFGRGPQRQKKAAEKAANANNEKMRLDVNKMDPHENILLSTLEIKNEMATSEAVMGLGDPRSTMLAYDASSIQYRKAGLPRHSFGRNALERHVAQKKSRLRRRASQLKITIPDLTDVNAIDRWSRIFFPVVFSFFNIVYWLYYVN

[6] = target: GABA A receptor alpha-3/beta-2/gamma-2 (Rattus norvegicus, UniProt P18508+P20236+P63138); test: (§2) Inhibition of [3H]flumazenil binding to rat alpha-3-beta-2-gamma-2 GABA-A receptor subunits expressed in HEK293 cells; type: cell-based; method in brief: as §1
GABA A receptor alpha-3/beta-2/gamma-2, sequence (P18508 whole entry): as the sequence (P18508 whole entry) above
GABA A receptor alpha-3/beta-2/gamma-2, sequence (P20236 whole entry): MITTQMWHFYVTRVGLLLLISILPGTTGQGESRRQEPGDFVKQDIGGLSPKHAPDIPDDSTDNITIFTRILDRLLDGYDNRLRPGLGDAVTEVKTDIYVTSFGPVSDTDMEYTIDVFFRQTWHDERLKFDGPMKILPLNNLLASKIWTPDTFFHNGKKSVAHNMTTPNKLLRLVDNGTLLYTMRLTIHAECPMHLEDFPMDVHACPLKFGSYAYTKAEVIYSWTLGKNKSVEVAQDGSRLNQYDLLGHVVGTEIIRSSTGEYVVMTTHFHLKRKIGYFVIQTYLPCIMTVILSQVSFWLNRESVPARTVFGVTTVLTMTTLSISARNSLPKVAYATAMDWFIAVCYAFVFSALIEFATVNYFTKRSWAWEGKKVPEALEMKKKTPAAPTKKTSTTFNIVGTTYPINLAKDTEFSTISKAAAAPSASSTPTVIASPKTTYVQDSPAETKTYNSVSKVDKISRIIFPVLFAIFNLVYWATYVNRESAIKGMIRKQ
GABA A receptor alpha-3/beta-2/gamma-2, sequence (P63138 whole entry): as the sequence (P63138 whole entry) above

[7] = target: T1, GABA-A receptor; anion channel (Bos taurus); test: Relative bindign to GABA-A receptor in the presence and absence of GABA (GABA shift), Ki(-GABA)/Ki(+GABA); type: protein-complex assay
Method in brief: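 [3H]flumazenil displacement Ki was measured both with and without GABA, using exhaustively washed bovine brain membranes or HEK293 membranes expressing rat α1β2γ2, α3β2γ2 or α5β3γ2. GABA ratio = Ki(without GABA)/Ki(with GABA).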

[8] = target: GABA A receptor alpha-3/beta-2/gamma-2 (Rattus norvegicus) (UniProt P18508+P20236+P63138); test: as §2; type: cell-based; method in brief: as §1
[9] = target: T2, GABA A receptor alpha-5/beta-3/gamma-2 (Rattus norvegicus) (UniProt P18508+P19969+P63079); settings: HEK293, 10 uM
[10] = target: T2, GABA A receptor alpha-5/beta-3/gamma-2 (Rattus norvegicus); test: Inhibition of [3H]flumazenil binding to rat alpha-5-beta-3-gamma-2 GABA-A receptor subunits expressed in HEK293 cells at 10 uM; type: cell-based; method in brief: as §1

Compound	inhibition [1]	Ki [2]	also measured
COc1ccc(NNC(=O)C(=O)c2c[nH]c3ccc(Cl)cc23)cc1	< 80%		
O=C(NCc1ccc(Cl)cc1)C(=O)c1c[nH]c2ccc(Cl)cc12	< 80%		
C[C@H](NC(=O)C(=O)c1c[nH]c2ccccc12)c1ccccc1	< 80%		
O=C(N[C@H]1CCc2ccccc21)C(=O)c1c[nH]c2ccc([N+](=O)[O-])cc12	< 80%		
COc1ccc(C(C)NC(=O)C(=O)c2c[nH]c3ccccc23)cc1 (racemic)		1170 nM	
O=C(NCc1ccc([N+](=O)[O-])cc1)C(=O)c1c[nH]c2ccccc12		21 nM	Ratio [3]: 0.9 and 0.91 and 0.73; Ki [4]: 58 nM; Ki [5]: 16 nM; Ki [6]: 1600 nM
O=C(NC(CO)c1ccccc1)C(=O)c1c[nH]c2ccccc12 (racemic)	< 80%		
C[C@H](NC(=O)C(=O)c1c[nH]c2ccc(Cl)cc12)c1ccccc1		100 nM	
CCOC(=O)C(NC(=O)C(=O)c1c[nH]c2ccccc12)c1ccccc1 (racemic)	< 80%		
O=C(NCc1ccc([N+](=O)[O-])cc1)C(=O)c1c[nH]c2ccc(Cl)cc12		1370 nM	
C[C@H](NC(=O)C(=O)c1c[nH]c2ccccc12)c1ccc([N+](=O)[O-])cc1	< 80%		
COc1ccc(CNC(=O)C(=O)c2c[nH]c3ccc([N+](=O)[O-])cc23)cc1			Ratio [3]: 1.11 and 0.96 and 0.9; Ki [4]: 126 nM; Ki [5]: 42 nM; Ki [6]: 137 nM
O=C(NC1Cc2ccccc2C1)C(=O)c1c[nH]c2ccc([N+](=O)[O-])cc12	< 80%		
COc1ccc(C(C)NC(=O)C(=O)c2c[nH]c3ccc([N+](=O)[O-])cc23)cc1OC (racemic)		55 nM	
O=C(N[C@@H]1CCc2ccccc21)C(=O)c1c[nH]c2ccc([N+](=O)[O-])cc12		28 nM	Ratio [3]: 1.12 and 0.98; Ki [4]: 95 nM; Ratio [7]: 1.13; Ki [5]: 9 nM; Ki [6]: 1960 nM
C[C@@H](NC(=O)C(=O)c1c[nH]c2ccc([N+](=O)[O-])cc12)c1ccc([N+](=O)[O-])cc1		78 nM	
COc1ccc(CNC(=O)C(=O)c2c[nH]c3ccc(OC)cc23)cc1		494 nM	
C[C@@H](NC(=O)C(=O)c1c[nH]c2ccc(Cl)cc12)c1ccccc1	< 80%		
CCOC(=O)[C@@H](C)NC(=O)C(=O)c1c[nH]c2ccc([N+](=O)[O-])cc12		45 nM	
C[C@@H](NC(=O)C(=O)c1c[nH]c2ccc([N+](=O)[O-])cc12)c1ccccc1		17 nM	Ki [4]: 239 nM; Ki [5]: 14 nM; Ki [6]: 283 nM
COc1ccc(NNC(=O)C(=O)c2c[nH]c3ccc(OC)cc23)cc1	< 80%		

Compound	inhibition [1]	Ki [2]	also measured
O=C(NC(CO)c1ccccc1)C(=O)c1c[nH]c2ccc([N+](=O)[O-])cc12 (racemic)	< 80%		
O=C(N[C@H]1CCc2ccccc21)C(=O)c1c[nH]c2ccc(Cl)cc12	< 80%		
O=C(NNc1ccc([N+](=O)[O-])cc1)C(=O)c1c[nH]c2ccccc12			Ratio [3]: 0.96 and 0.98 and 0.8; Ki [4]: 43 nM; Ki [5]: 25 nM; Ki [6]: 40 nM
O=C(NCc1ccc([N+](=O)[O-])cc1)C(=O)c1c[nH]c2ccc([N+](=O)[O-])cc12		620 nM	
Cc1ccc([C@@H](C)NC(=O)C(=O)c2c[nH]c3ccc(Cl)cc23)cc1		105 nM	
O=C(N[C@H]1CCc2ccccc21)C(=O)c1c[nH]c2ccccc12	< 80%		
Cc1ccc([C@H](C)NC(=O)C(=O)c2c[nH]c3ccc(Cl)cc23)cc1	< 80%		
COc1ccc(C(C)NC(=O)C(=O)c2c[nH]c3ccc(Cl)cc23)cc1OC (racemic)		153 nM	
Cc1ccc([C@H](C)NC(=O)C(=O)c2c[nH]c3ccc([N+](=O)[O-])cc23)cc1	< 80%		
C[C@H](NC(=O)C(=O)c1c[nH]c2ccc([N+](=O)[O-])cc12)c1ccc([N+](=O)[O-])cc1	< 80%		
O=C(C(=O)N1Cc2ccccc2C1)c1c[nH]c2ccc([N+](=O)[O-])cc12	< 80%		
CCOC(=O)C(NC(=O)C(=O)c1c[nH]c2ccc([N+](=O)[O-])cc12)c1ccccc1 (racemic)	< 80%		
Cc1ccc([C@@H](C)NC(=O)C(=O)c2c[nH]c3ccc([N+](=O)[O-])cc23)cc1		34 nM	
CCOC(=O)[C@H](C)NC(=O)C(=O)c1c[nH]c2ccc([N+](=O)[O-])cc12		1950 nM	
O=C(NC1Cc2ccccc2C1)C(=O)c1c[nH]c2ccccc12	< 80%		
O=C(N[C@@H]1CCc2ccccc21)C(=O)c1c[nH]c2ccccc12		675 nM	Ki [4]: 2160 nM; inhibition [8]: 28%; Ki [5]: 225 nM
N#CC(NC(=O)C(=O)c1c[nH]c2ccc([N+](=O)[O-])cc12)c1ccccc1 (racemic)		241 nM	
O=C(NNc1ccc([N+](=O)[O-])cc1)C(=O)c1c[nH]c2ccc([N+](=O)[O-])cc12	< 80%		
Cc1ccc([C@H](C)NC(=O)C(=O)c2c[nH]c3ccccc23)cc1	< 80%		
COc1ccc(C(C)NC(=O)C(=O)c2c[nH]c3ccc([N+](=O)[O-])cc23)cc1 (racemic)		113 nM	
O=C(NCc1ccc(Cl)cc1)C(=O)c1c[nH]c2ccc([N+](=O)[O-])cc12	< 80%		

Compound	inhibition [1]	Ki [2]	also measured
O=C(C(=O)N1Cc2ccccc2C1)c1c[nH]c2ccc(Cl)cc12	< 80%		
CCOC(=O)CNC(=O)C(=O)c1c[nH]c2ccc([N+](=O)[O-])cc12		2700 nM	
COc1ccc(NNC(=O)C(=O)c2c[nH]c3ccc([N+](=O)[O-])cc23)cc1	< 80%		
O=C(N[C@@H]1CCc2ccccc21)C(=O)c1c[nH]c2ccc(Cl)cc12		80 nM	
C[C@H](NC(=O)C(=O)c1c[nH]c2ccc([N+](=O)[O-])cc12)c1ccccc1	< 80%		
COc1ccc(C(C)NC(=O)C(=O)c2c[nH]c3ccc(Cl)cc23)cc1 (racemic)		103 nM	
Cc1ccc([C@@H](C)NC(=O)C(=O)c2c[nH]c3ccccc23)cc1		1150 nM	
O=C(NNc1ccc([N+](=O)[O-])cc1)C(=O)c1c[nH]c2ccc(Cl)cc12	< 80%		
C[C@H](NC(=O)C(=O)c1c[nH]c2ccc(Cl)cc12)c1ccc([N+](=O)[O-])cc1	< 80%		
C[C@@H](NC(=O)C(=O)c1c[nH]c2ccccc12)c1ccc([N+](=O)[O-])cc1	< 80%		
N#CC(NC(=O)C(=O)c1c[nH]c2ccccc12)c1ccccc1 (racemic)	< 80%		
COc1ccc(C(C)NC(=O)C(=O)c2c[nH]c3ccccc23)cc1OC (racemic)		850 nM	
Cc1ccc(-c2nc3ccc(C)cn3c2CC(=O)N(C)C)cc1			inhibition [9]: 35%
O=C(C(=O)N1Cc2ccccc2C1)c1c[nH]c2ccccc12		123 nM	Ratio [3]: 1.06 and 1.1; inhibition [10]: 43%; Ki [5]: 224 nM; Ki [6]: 3200 nM
COc1ccc2[nH]cc(C(=O)C(=O)NCc3ccc(Cl)cc3)c2c1	< 80%		
O=C(NC1Cc2ccccc2C1)C(=O)c1c[nH]c2ccc(Cl)cc12	< 80%		
COc1ccc2[nH]cc(C(=O)C(=O)NNc3ccc([N+](=O)[O-])cc3)c2c1	< 80%		
C[C@@H](NC(=O)C(=O)c1c[nH]c2ccccc12)c1ccccc1		1310 nM	Ki [4]: 5500 nM; inhibition [8]: 5%; Ki [5]: 1150 nM
C[C@@H](NC(=O)C(=O)c1c[nH]c2ccc(Cl)cc12)c1ccc([N+](=O)[O-])cc1		695 nM	
